Experimental data published in paper PMC2034471 (Nucleic Acids Research, 2007).

What was measured:
[1] = molecular target: 211 bp double-stranded DNA; assay: EMSA, 211 bp ds DNA; type: binding; details: read-out: Kd, 211 bp ds, with 1 mM DTT, 50 mM Tris–HCl pH 8.0, 50 mM NaCl, 0.1% triton X-100, 2 h at 22°C, phosphor screen
Procedure, shortened: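 211 bp fragment PCR-amplified from a DraI/BamHI digest of pUC(357.4) and 5′-32P end-labelled with T4 kinase at 37°C. Binding ran 2 h at 22°C in Tris–HCl pH 8.0 buffer with EDTA, AEBSF, 1 mM DTT, 50 mM NaCl and 0.1% triton X-100. Gels were 6% native polyacrylamide in 0.5× TEG at 70 V. Dried gels went onto a phosphor screen, and radioactive signals were quantified for affinity.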

[2] = molecular target: 35 bp ss; assay: EMSA, 35 nt single-stranded DNA; type: binding; details: read-out: Kd, 35 bp ss, without DTT, 50 mM Tris–HCl pH 8.0, 50 mM NaCl, 2 h at 22°C
Procedure, shortened: (§1)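 35-mer substrates (ss, GT mismatch, nick, gap, 3′-biotinylated duplex) made by annealing oligonucleotides in 10 mM Tris–HCl pH 8, 1 mM EDTA, 200 mM NaCl: 90°C 10 min, then slow cooling. Annealing checked on native gels. 5′-32P kinase labelling at 25°C. Incubation 2 h at 22°C in 50 mM Tris–HCl pH 8.0, 50 mM NaCl, with or without 1 mM DTT. Native 6% gels; phosphor-screen quantification for affinity.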

[3] = molecular target: 35 bp Nick; assay: EMSA, 35 bp DNA with nick; type: binding; details: read-out: Kd, 35 bp Nick, without DTT, 50 mM Tris–HCl pH 8.0, 50 mM NaCl, 2 h at 22°C
Procedure, shortened: as §1

[4] = molecular target: 35 bp mismatch GT; assay: EMSA, 35 bp DNA with GT mismatch; type: binding; details: read-out: Kd, 35 bp mismatch GT, without DTT, 50 mM Tris–HCl pH 8.0, 50 mM NaCl, 2 h at 22°C
Procedure, shortened: as §1

[5] = molecular target: 35 bp Gap; assay: EMSA, 35 bp DNA with gap; type: binding; details: read-out: Kd, 35 bp Gap, without DTT, 50 mM Tris–HCl pH 8.0, 50 mM NaCl, 2 h at 22°C
Procedure, shortened: as §1

[6] = tested on: 146 bp double-stranded DNA; assay: EMSA, 146 bp ds DNA; type: binding; details: DNA 26 nM, 2- to 128-fold molar excess of protein
Procedure, shortened: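 146 bp fragment made by PCR on a pUC(357.4) digest template and 5′-end labelled with 32P-ATP/T4 polynucleotide kinase at 37°C. Protein fragments incubated with labelled DNA for 2 h at 22°C in 50 mM Tris–HCl pH 8.0, 1 mM EDTA, 1 mM AEBSF, 1 mM DTT, 50 mM NaCl, 0.1% triton X-100. Resolved on pre-run 6% native polyacrylamide (29:1) in 0.5× TEG at 70 V. Complexes detected by autoradiography of dried gels at –80°C.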

[7] = ref [23]; cited from earlier work
[8] = molecular target: 35 bp double-stranded DNA; assay: EMSA, 35 bp ds DNA; type: binding; details: read-out: Kd, 35 bp ds, without DTT, 50 mM Tris–HCl pH 8.0, 50 mM NaCl, 2 h at 22°C, DNA 26 nM
[9] = aggregation / stability of Rad9 fragments in solution; type: physicochemical; details: after three days at 0.2 mM and 30°C; MES 50 mM, NaCl 50 mM, 2 mM TCEP, pH 6
[10] = tested on: 35 bp ds with a 3′ terminal biotin; assay: EMSA, 35 bp ds DNA with one 3′ terminal biotin; type: binding
Procedure, shortened: as §1

Kd [1]: 500 ± 70 nM | Kd [2]: 2500 ± 180 nM | Kd [3]: 620 ± 60 nM | Kd [4]: 890 ± 70 nM | Kd [5]: 960 ± 130 nM | Kd [8]: 960 ± 80 nM | Kd ([10]; read-out: Kd, 35 bp ds with a 3′ terminal biotin, EMSA, with 1 mM DTT, 50 mM Tris–HCl pH 8.0, 50 mM NaCl, 2 h at 22°C): 830 ± 50 nM
B1: ScRad9[754–947]: fragment 754–947 of Saccharomyces cerevisiae Rad9, tandem tudor domain (protein)
chain: GKDSKEQSYVFPEGIRTADNSFLSKDDIIFGNAVWCQYTWNYKFYPGILLEVDTNQDGCWIYFETGRSLTKDEDIYYLDIRIGDAVTFDGNEYVVVGLECRSHDLNIIRCIRGYDTVHLKKKNASGLLGKRTLIKALSSISLDLSEWAKRAKIILEDNEKNKGDAYRYLRHPIRGRKSMTNVLSPKKHTDDEKD
interaction with 146 bp ds DNA by gel retardation [6]: forms complexes | heat transition midpoint [7]: 52 °C | fraction of fragment aggregated [9]: 50% | effect of biotin on affinity for the oligonucleotide ([10]; 35 bp ds, biotinylated at one or two 3′-OH ends, no streptavidin): does not modify the affinity
